Activity calls are given as the source filed them. The calls are words filed in the database; no cut-off is given here.
Legend:
[1] = system: MT4; test: Antiproliferative activity against human MT4 cells after 96 hrs by MTT assay; assay type: functional, cell-based; details: Homo sapiens, MT4, 96 h
Outline: (§1)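 Exponentially growing cells in RPMI 1640 with 10% FCS were resuspended at 1 × 10⁵ cells/mL in RPMI containing serial dilutions of compound (DMSO solution at 200 µM, diluted in medium). After 96 h at 37 °C, viability was read by MTT. Growth was taken as % of untreated controls, which grew at least three rounds. IC50 came from linear regression, as the mean of three independent determinations.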

[2] = system: HT-29; test: Antiproliferative activity against human HT-29 cells after 96 hrs by MTT assay; assay type: functional, cell-based; details: Homo sapiens, HT-29, 96 h
Outline: (§2)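 Solid-tumor cells in their specific media with 10% FCS were seeded at 5 × 10⁴ cells/mL and left to adhere 16 h. Serially diluted compound was then added (DMSO solution at 200 µM, diluted in medium). MTT viability was read 4 days later. IC50 came from linear regression against untreated controls, which grew at least three rounds, as the mean of three independent determinations.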

[3] = system: CCRF-CEM; test: Antiproliferative activity against human CCRF-CEM cells after 96 hrs by MTT assay; assay type: functional, cell-based; outline: as §1
[4] = system: CCRF-SB; test: Antiproliferative activity against human CCRF-SB cells after 96 hrs by MTT assay; assay type: functional, cell-based; outline: as §1
[5] = system: MCF7; test: Antiproliferative activity against human MCF7 cells after 96 hrs by MTT assay; assay type: functional, cell-based; details: MCF7, 96 h; outline: as §2
[6] = system: HeLa; test: Antiproliferative activity against human HeLa cells after 96 hrs by MTT assay; assay type: functional, cell-based; outline: as §2
[7] = system: ACHN; test: Antiproliferative activity against human ACHN cells after 96 hrs by MTT assay; assay type: functional, cell-based; outline: as §2
[8] = system: SF-268; test: Antiproliferative activity against human SF-268 cells after 96 hrs by MTT assay; assay type: functional, cell-based; details: SF-268, 96 h; outline: as §2
[9] = system: XF498; test: Antiproliferative activity against human XF498 cells after 96 hrs by MTT assay; assay type: functional, cell-based; details: XF498, 96 h; outline: as §2
[10] = system: MRC5; test: Antiproliferative activity against human MRC5 cells after 96 hrs by MTT assay; assay type: cell-based; details: MRC5, 96 h; outline: as §1
[11] = biological target: T1, DNA topoisomerase 1 (Homo sapiens) (UniProt P11387); test: Inhibition of DNA topoisomerase 1-mediated supercoiled pBR322 DNA relaxation at 5 to 10 uM by agarose gel electrophoresis
T1 sequence (whole entry): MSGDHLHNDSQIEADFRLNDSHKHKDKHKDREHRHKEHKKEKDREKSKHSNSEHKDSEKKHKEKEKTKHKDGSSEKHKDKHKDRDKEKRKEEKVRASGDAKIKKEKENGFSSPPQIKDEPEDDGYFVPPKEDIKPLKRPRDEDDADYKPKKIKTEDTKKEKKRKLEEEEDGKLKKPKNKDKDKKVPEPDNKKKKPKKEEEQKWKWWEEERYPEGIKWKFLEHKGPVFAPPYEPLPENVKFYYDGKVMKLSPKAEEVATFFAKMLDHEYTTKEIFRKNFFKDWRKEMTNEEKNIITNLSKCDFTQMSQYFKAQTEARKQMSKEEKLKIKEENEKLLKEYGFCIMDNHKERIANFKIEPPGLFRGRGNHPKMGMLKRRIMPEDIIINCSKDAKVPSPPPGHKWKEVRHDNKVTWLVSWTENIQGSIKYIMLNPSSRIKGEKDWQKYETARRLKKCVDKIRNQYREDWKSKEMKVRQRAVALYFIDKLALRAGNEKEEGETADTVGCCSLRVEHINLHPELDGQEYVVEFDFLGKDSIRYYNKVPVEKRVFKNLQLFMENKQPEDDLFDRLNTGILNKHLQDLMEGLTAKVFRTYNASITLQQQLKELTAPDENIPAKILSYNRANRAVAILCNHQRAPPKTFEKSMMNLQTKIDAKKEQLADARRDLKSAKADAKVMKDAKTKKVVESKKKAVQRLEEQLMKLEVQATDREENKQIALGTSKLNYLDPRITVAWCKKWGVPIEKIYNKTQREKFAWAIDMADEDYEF

[12] = biological target: DNA topoisomerase 2-alpha (Homo sapiens) (UniProt P11388); test: Inhibition of DNA topoisomerase 2-mediated negatively supercoiled pBR322 relaxation
Sequence of DNA topoisomerase 2-alpha (Homo sapiens) (P11388 whole entry): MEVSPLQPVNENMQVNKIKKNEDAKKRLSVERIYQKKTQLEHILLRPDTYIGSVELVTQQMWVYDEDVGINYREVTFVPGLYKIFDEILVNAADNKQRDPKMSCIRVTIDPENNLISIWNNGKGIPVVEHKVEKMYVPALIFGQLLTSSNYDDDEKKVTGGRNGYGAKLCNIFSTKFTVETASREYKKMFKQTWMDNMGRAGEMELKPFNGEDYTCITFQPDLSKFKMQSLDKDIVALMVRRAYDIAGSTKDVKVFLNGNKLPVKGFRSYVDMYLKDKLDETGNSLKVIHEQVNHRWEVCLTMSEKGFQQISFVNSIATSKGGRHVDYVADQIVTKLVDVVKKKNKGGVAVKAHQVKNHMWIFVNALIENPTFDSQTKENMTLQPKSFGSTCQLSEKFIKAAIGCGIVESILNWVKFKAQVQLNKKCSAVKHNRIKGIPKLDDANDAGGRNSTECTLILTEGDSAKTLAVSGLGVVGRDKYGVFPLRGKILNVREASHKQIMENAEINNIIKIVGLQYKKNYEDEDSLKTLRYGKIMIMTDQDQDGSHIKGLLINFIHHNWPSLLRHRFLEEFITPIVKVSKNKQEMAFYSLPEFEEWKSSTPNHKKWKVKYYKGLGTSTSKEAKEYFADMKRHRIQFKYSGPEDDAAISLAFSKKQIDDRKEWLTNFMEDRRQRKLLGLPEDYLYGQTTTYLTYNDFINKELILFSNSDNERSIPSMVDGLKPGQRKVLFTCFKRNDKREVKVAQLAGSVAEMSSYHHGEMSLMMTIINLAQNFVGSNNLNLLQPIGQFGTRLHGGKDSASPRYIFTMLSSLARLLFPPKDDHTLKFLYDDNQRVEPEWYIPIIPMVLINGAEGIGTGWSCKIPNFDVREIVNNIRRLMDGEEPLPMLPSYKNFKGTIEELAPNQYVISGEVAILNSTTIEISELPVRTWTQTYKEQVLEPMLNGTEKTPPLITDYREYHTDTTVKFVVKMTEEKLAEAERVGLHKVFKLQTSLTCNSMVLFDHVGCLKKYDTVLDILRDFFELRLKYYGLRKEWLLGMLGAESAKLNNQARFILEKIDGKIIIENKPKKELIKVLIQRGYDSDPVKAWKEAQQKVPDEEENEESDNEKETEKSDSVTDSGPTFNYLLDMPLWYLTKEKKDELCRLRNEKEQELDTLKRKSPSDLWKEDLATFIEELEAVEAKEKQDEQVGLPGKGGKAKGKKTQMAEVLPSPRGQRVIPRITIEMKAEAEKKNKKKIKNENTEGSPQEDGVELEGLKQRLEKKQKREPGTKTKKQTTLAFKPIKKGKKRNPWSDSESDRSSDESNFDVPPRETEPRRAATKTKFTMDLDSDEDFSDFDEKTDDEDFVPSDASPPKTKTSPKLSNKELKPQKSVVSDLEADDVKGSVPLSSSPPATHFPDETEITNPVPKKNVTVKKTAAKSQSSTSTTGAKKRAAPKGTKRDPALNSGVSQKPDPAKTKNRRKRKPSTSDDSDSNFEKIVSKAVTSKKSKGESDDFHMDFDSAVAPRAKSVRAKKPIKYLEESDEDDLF

[13] = biological target: T1, DNA topoisomerase 1 (Homo sapiens); test: Inhibition of DNA topoisomerase 1-mediated supercoiled pBR322 DNA relaxation at 25 uM by agarose gel electrophoresis
[14] = biological target: T2, DNA ligase (Enterobacteria phage T4) (UniProt P00970); test: Inhibition of T4 DNA ligase by DNA unwinding assay; details: Tequatrovirus T4
T2 sequence (whole entry): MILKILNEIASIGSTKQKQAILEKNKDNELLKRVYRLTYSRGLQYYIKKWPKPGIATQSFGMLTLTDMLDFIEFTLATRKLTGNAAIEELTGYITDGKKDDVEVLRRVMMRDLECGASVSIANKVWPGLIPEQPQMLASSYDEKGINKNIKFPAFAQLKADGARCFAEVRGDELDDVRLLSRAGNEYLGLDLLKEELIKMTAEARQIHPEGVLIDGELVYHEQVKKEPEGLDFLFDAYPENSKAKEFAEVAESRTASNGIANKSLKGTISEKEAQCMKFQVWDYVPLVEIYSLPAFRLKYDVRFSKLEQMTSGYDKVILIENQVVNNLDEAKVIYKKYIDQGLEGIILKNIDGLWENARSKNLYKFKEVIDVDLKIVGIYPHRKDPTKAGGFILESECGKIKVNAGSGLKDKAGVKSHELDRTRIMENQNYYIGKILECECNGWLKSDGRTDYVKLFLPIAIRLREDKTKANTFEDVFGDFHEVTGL
Outline: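 EcoRI-linearized pBR322 (0.1 µg) in 30 mM Tris-HCl pH 7.8, 10 mM MgCl2, 10 mM DTT and 0.5 mM ATP was equilibrated with compound 30 min at 20 °C. Excess T4 DNA ligase was then added for 30 min at 20 °C, and reactions were stopped at 55 °C. After phenol extraction, products were resolved on 1% agarose gels.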

[15] = biological target: T1, DNA topoisomerase 1 (Homo sapiens); test: Inhibition of DNA topoisomerase 1-mediated supercoiled pBR322 DNA relaxation at 5 uM by agarose gel electrophoresis

Compound	IC50 [1]	IC50 [2]	IC50 [3]	IC50 [4]	IC50 [5]	IC50 [6]	IC50 [7]	IC50 [8]	IC50 [9]	IC50 [10]	Activity [11]	Activity [12]	Activity [13]	Activity [14]	Activity [15]
CCCc1ccc(N2C(=O)NC3(CSC4=C3C(=O)c3ncccc3C4=O)C2=O)cc1 (racemic)	1 nM	1 nM	1 nM	2 nM	2 nM	5 nM	1 nM	300 nM	450 nM	850 nM	inactive	Dose-dependent effect			
CN(C)c1ccc(N2C(=O)NC3(CSC4=C3C(=O)c3ncccc3C4=O)C2=O)cc1 (racemic)	15 nM	20 nM	1 nM	1 nM	10 nM	10 nM	90 nM	950 nM	800 nM	1000 nM		Dose-dependent effect			
O=C1C2=C(C(=O)c3ncccc31)C1(CS2)NC(=O)N(c2ccc(Cl)cc2)C1=O (racemic)	10 nM	2 nM	10 nM	10 nM	4 nM	2 nM	4 nM	580 nM	590 nM	800 nM		Dose-dependent effect			
COc1cccc2c1C(=O)c1c(O)c3c(c(O)c1C2=O)C[C@@](O)(C(=O)CO)C[C@@H]3O[C@H]1C[C@H](N)[C@H](O)[C@H](C)O1 [DOXORUBICIN]	3 nM	2 nM	20 nM					200 nM	160 nM	300 nM			Active	Active	Active
CC(C)(C)c1ccc(N2C(=O)NC3(CSC4=C3C(=O)c3ncccc3C4=O)C2=O)cc1 (racemic)	200 nM	150 nM	200 nM	200 nM	130 nM	100 nM	150 nM	500 nM	850 nM						
Cc1ccc(N2NC(=O)NC3(CSC4=C3C(=O)c3ncccc3C4=O)C2=O)cc1 (racemic)	100 nM	200 nM	70 nM	37 nM	410 nM	210 nM	500 nM	2100 nM	3800 nM						
COc1cc([C@@H]2c3cc4c(cc3[C@@H](O[C@@H]3O[C@@H]5CO[C@@H](C)O[C@H]5[C@H](O)[C@H]3O)[C@H]3COC(=O)[C@H]23)OCO4)cc(OC)c1O [ETOPOSIDE]	1250 nM	2500 nM	1200 nM	100 nM	1000 nM	3000 nM	2150 nM	3250 nM	3450 nM	3900 nM					
CCc1ccc(N2C(=O)NC3(CSC4=C3C(=O)c3ncccc3C4=O)C2=O)cc1 (racemic)	1 nM	1 nM	10 nM	10 nM	50 nM	5 nM	5 nM	450 nM	1200 nM						
CCN(CC)c1ccc(N2C(=O)NC3(CSC4=C3C(=O)c3ncccc3C4=O)C2=O)cc1 (racemic)	8 nM	50 nM	20 nM	9 nM	30 nM	50 nM	20 nM	960 nM	730 nM						
CCCCCc1ccc(N2C(=O)NC3(CSC4=C3C(=O)c3ncccc3C4=O)C2=O)cc1 (racemic)	190 nM	250 nM	250 nM	150 nM	250 nM	200 nM	250 nM	520 nM	830 nM						
O=C1C2=C(C(=O)c3ncccc31)C1(CS2)NC(=O)N(c2ccc([N+](=O)[O-])cc2)C1=O (racemic)	8 nM	250 nM	1 nM	2 nM	350 nM	100 nM	100 nM	1520 nM	1030 nM						
COc1ccc(N2NC(=O)NC3(CSC4=C3C(=O)c3ncccc3C4=O)C2=O)cc1 (racemic)	80 nM	650 nM	35 nM	35 nM	230 nM	150 nM	430 nM	2850 nM	3800 nM						

Source: ChEMBL document CHEMBL1151746, “Antitumor agents 6. Synthesis, structure-activity relationships, and biological evaluation of spiro[imidazolidine-4,3'-thieno[2,3-g]quinoline]-tetraones and spiro[thieno[2,3-g]quinoline-3,5'-[1,2,4]triazinane]-tetraones with potent antiproliferative activity” (J Med Chem, 2008)
